The list is a sample of the results.
Apaf-1 act: activators of human Apaf-1 apoptosome; 330,000 tested, 0.31% active; Apaf-1 apoptosome caspase-3 activation, DEVD-Rh110 fluorescence; hits give low values; activity change, negative = activation, % at 20 µM;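 active means activity change at or below -40% at 20 µM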
Target sequence (O14727 whole entry, looked up): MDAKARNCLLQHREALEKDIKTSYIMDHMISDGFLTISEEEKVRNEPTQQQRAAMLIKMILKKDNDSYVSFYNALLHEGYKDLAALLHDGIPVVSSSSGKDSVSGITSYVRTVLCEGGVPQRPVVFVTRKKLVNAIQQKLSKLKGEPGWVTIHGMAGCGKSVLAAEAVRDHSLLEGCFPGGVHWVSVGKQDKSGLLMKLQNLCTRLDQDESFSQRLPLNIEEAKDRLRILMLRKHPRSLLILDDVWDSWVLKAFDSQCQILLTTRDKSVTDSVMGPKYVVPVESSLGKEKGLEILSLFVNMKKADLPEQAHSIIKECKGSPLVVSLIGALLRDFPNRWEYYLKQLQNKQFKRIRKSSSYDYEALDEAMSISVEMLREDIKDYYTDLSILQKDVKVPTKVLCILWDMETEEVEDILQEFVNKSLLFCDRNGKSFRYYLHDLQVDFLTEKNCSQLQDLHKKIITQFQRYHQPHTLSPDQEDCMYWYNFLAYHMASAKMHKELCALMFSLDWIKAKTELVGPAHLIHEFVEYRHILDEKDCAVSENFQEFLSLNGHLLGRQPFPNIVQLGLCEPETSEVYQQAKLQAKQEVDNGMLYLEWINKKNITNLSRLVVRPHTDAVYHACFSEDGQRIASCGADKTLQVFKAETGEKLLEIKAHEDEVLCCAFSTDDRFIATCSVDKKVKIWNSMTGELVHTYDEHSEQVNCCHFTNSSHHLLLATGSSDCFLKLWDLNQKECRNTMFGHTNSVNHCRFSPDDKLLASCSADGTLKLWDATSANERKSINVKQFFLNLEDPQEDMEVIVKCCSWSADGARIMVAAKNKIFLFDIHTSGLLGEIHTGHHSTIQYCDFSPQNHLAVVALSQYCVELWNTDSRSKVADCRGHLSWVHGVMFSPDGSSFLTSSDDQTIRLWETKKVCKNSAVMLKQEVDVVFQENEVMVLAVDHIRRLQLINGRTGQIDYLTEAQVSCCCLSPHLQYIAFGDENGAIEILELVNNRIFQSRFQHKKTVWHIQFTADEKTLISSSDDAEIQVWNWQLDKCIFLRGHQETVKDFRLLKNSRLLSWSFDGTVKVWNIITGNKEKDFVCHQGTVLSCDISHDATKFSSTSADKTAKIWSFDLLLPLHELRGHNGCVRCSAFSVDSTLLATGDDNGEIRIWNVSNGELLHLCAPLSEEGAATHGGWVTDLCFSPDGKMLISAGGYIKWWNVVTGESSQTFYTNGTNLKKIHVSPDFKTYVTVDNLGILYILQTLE
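System: Reconstituted apoptosome of Apaf-1, cytochrome c, caspase-9, procaspase-3 | Reagent: dATP, cytochrome c, and (Z-DEVD)2-Rh110 caspase-3 substrate | Times: 30 min compound preincubation and 50 min reaction, both room temperature | Detection: Caspase-3-released Rh110 fluorescence, 540 nm emission, 480 nm excitation | Measure: Caspase-3 activity via Apaf-1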
Rh110 interf act: Rh110 signal interference in Apaf-1 activator counter-screen; fluorescence interference (activity change), % at 20 µM, hits read low; AID 504616; shares compounds with Apaf-1 act; 980 tested, under 10 active; Rh110 fluorescence interference, quenched caspase reaction, Ex480/Em540;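 active means mean activity change at or below -40% when tested at 20 µM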
Apaf-1 act conf: confirmation of human Apaf-1 activators; shares compounds with Apaf-1 act; reconstituted apoptosome caspase-3 activity, DEVD-Rh110 fluorescence; hits give low values; activity change, negative = activation, % at 20 µM; 980 tested, 5% active;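 active means mean activity change at or below -40%, meaning activation of 40% or more, at 20 µM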
Each line names hits and unclear results; the compound was inactive in the other large screens (follow-up assays come after a bar, where shown).

CCC[C@@H](CN1CCC[C@H]1CN1C(N)=NC[C@@H]1Cc1ccccc1)N1C[C@@H](Cc2ccccc2)N(CCCC2CCCC2)C1=N	none
C[C@H](CO)N1C[C@H](C)[C@@H](CN(C)CC2CCCCC2)Oc2c(NC(=O)CCC(F)(F)F)cccc2C1=O	none
CC(C)Cc1nnc(NC(=O)C2CSC3(C)CCC(=O)N23)s1 (stereo unspecified)	Apaf-1 act -83 | Rh110 interf act inactive | Apaf-1 act conf inactive
COC(=O)C1=C(C)N(Cc2ccccc2)C(=NCCc2c[nH]c3ccccc23)N[C@H]1c1cccc(C(F)(F)F)c1	none
CSc1ccc(CCNC(=O)c2cc(-c3ccccc3)c(N3CCOCC3)s2)cc1	Apaf-1 act -370 | Rh110 interf act inactive | Apaf-1 act conf inactive
COc1ccc(C2C(C#N)=C(N)Oc3n[nH]c(-c4ccccn4)c32)c(OC)c1OC (stereo unspecified)	Apaf-1 act -508 | Rh110 interf act inactive | Apaf-1 act conf inactive
CC(C)n1cnc2c(NCc3ccccc3)cc(N[C@H](C)CO)cc21	none
CC(CCC(C)C(C)(C)C)[C@@H]1CC[C@H]2C3C[C@H](OS(O)(=S)=S)[C@H]4C[C@H](OS(O)(=S)=S)[C@@H](OS(O)(=S)=S)C[C@]4(C)[C@H]3CC[C@]12C (stereo partly specified) (tested in a mixture with another compound)	none
CC1=NN(c2ccc(F)cc2)C(=O)C1C(c1cccc(O)c1)c1c(C)[nH]n(-c2ccc(F)cc2)c1=O (stereo unspecified)	none
CCc1ccc(N2C(=O)C(Cl)=C(Nc3ccc(C(=O)N4CCCC4)cc3)C2=O)cc1	none
CCOC(=O)c1c(C)n(-c2ccc(C)cc2)c2c(C(C(C)=O)C(=O)O)c(Br)c(O)c(O)c12 (stereo unspecified)	none
COc1cccc(-c2[nH]nc3c2C(c2ccsc2)C(C#N)=C(N)O3)c1 (stereo unspecified)	none
Cc1cc(C)cc(NC(=O)C2C3C=CC4(O3)C2C(=O)N(CCCN2CCCCC2)C4C(=O)NC2CCCCC2)c1 (stereo unspecified)	Apaf-1 act -325 | Rh110 interf act inactive | Apaf-1 act conf inactive
O=C(Cn1c(-c2ccccn2)nc2ccccc21)N/N=C/c1ccccn1	Apaf-1 act -44.3 | Rh110 interf act inactive | Apaf-1 act conf inactive
O=[N+]([O-])c1c(Nc2ccccn2)cc(Cl)c2nonc12	none
O=C(N/N=C/c1ccc(O)c2ncccc12)c1cccc(Br)c1	Apaf-1 act -68.3 | Rh110 interf act inactive | Apaf-1 act conf inactive
COc1ccc(C(=O)N2CCCCCC2)cc1OC1CCN(C(C)C)CC1	Apaf-1 act -68.0 | Rh110 interf act inactive | Apaf-1 act conf inactive
O=C1NC2=C(CCc3ccccc32)C(c2ccccc2)N1 (stereo unspecified)	none
Cn1c(-c2sccc2OCc2ccccc2)n[nH]c1=S	Apaf-1 act -289
Cc1cc(C)cc(NC(=S)Nc2cccc3cnccc23)c1	none
CCCCCCCCCCCCN1[C@@H](CC(=O)O)c2cc(C(F)(F)F)ccc2S1(=O)=O	none
C/C(=N\NC(=O)CNc1cccc2ccccc12)c1ccccc1	none
CC(=O)NC1=C(NC2CCS(=O)(=O)C2)C(=O)c2ccccc2C1=O (stereo unspecified)	none
Cc1[nH]n(-c2ccccc2)c(=O)c1/C=N\NC(=O)C1COc2ccccc2O1 (stereo unspecified)	none
O=C1C(=O)N(CCN2CCOCC2)C(c2ccc([N+](=O)[O-])cc2)/C1=C(/O)c1ccc2c(c1)OCO2 (stereo unspecified)	Apaf-1 act -319.2 | Rh110 interf act inactive | Apaf-1 act conf inactive
Nc1ccc(C(=O)O)cc1	none
O=C(COc1ccc2ccc(=O)oc2c1)Nc1ccc(N2CCCCC2)cc1	none
CCC(C)(C(=O)NC1CCCC1)N(C(=O)c1ccccn1)c1ccc(C)cc1 (stereo unspecified)	Apaf-1 act -77.7 | Rh110 interf act inactive | Apaf-1 act conf inactive
CNS(=O)(=O)/C=C/c1ccccc1	Apaf-1 act -407 | Rh110 interf act inactive | Apaf-1 act conf inactive
Cc1ccc(C)n1-c1nn(S(=O)(=O)c2cccc3cccnc23)c2cccc(F)c12	Apaf-1 act -40.4 | Rh110 interf act inactive | Apaf-1 act conf inactive
CCC1(C)NC(=O)N(CC(=O)N2CCC(Cc3ccccc3)CC2)C1=O (stereo unspecified)	none
Cc1ccc(C)c(NC(=S)NCCN(C2CCCCC2)C2CCCC2)c1	Apaf-1 act -73 | Rh110 interf act inactive | Apaf-1 act conf inactive
CCCCCc1ccc(OCCCC[n+]2ccccc2)c(CCCCC)c1	none
CC1CN(S(=O)(=O)c2cccc(C(=O)N(CCc3ccccc3)Cc3ccccc3)c2)CC(C)O1 (stereo unspecified)	none
O=C(NCc1ccc2c(c1)OCO2)c1ccc2snnc2c1	Apaf-1 act -181.2 | Rh110 interf act inactive | Apaf-1 act conf inactive
Cc1noc(C)c1NC(=O)N(C)C[C@H]1Oc2ccc(NC(=O)CCN3CCOCC3)cc2C(=O)N([C@H](C)CO)C[C@@H]1C	Apaf-1 act -46 | Rh110 interf act inactive | Apaf-1 act conf inactive
CCN(c1ccccc1)S(=O)(=O)c1ccc(Cl)c(NC(=O)COC(=O)c2cc(O)c3ccccc3c2O)c1	none
COc1cc2c(cc1OC)CN(Cc1cc(=O)oc3cc(C)c(Cl)cc13)CC2	Apaf-1 act -42.9 | Rh110 interf act inactive | Apaf-1 act conf inactive
O=C1C(=O)N(c2nccs2)C(c2ccccc2F)/C1=C(\O)c1ccc2c(c1)OCCO2 (stereo unspecified)	Apaf-1 act -40 | Rh110 interf act inactive | Apaf-1 act conf inactive
O=C(N/N=C/c1[nH]c2ccccc2c1Cl)c1cccc(Br)c1	Apaf-1 act -71.9 | Rh110 interf act inactive | Apaf-1 act conf inactive
O=c1cc(-c2cc3ccccc3o2)c2cc(O)ccc2o1	Apaf-1 act -234 | Rh110 interf act inactive | Apaf-1 act conf inactive
CCCCc1c(C)nn(-c2nnc3c4ccccc4n(CC)c3n2)c1C	none
CC1(C)CC(=O)c2c(-c3cccnc3)n[nH]c2C1	none
CCN(CC)CCNC(=O)c1ccc(NC(=O)C2CC(=O)N(CCc3ccc(OC)c(OC)c3)C2)cc1 (stereo unspecified)	none
Fc1cccc(Cl)c1CNc1ccc(N2CCCC2)cc1	none
O=C(Nc1ccc(OC(F)F)c(Cl)c1)[C@@H]1CCCN1C(=O)c1cccs1	none
CCN(CC)CCOC(=O)c1ccc(N/C=C(/C#N)c2nc(-c3cccc(OC)c3)cs2)cc1	none
COc1ccccc1N1CCN(Cc2nc(-c3ccc(F)cc3)oc2C)CC1	Apaf-1 act -236.2 | Rh110 interf act inactive | Apaf-1 act conf inactive
O=C1N(c2ccccc2)c2ccccc2C1(Cc1ccncc1)Cc1ccncc1	none
CC[C@H](C)Cc1cn([C@@H](CCCN=C(NC(=O)OC(C)(C)C)NC(=O)OC(C)(C)C)C(=O)NCCCCCCCCCCC(=O)N2CCN(C(=O)OC(C)(C)C)CC2)nn1	none
Nc1c(S(=O)(=O)c2cccs2)c2nc3ccccc3nc2n1CCc1ccccc1	none
COc1cc(C2C(C#N)=C(C)NC3=C2C(=O)c2ccccc23)cc(OC)c1OC (stereo unspecified)	none
O=C1c2ccccc2C(O)N1Cc1cccs1 (stereo unspecified)	Apaf-1 act -41 | Rh110 interf act inactive | Apaf-1 act conf inactive
Cc1[nH]n(-c2ccccc2)c(=O)c1C(c1ccc(C(=O)O)cc1)c1c(C)[nH]n(-c2ccccc2)c1=O	none
Cc1c(C(=O)c2ccc(F)cc2F)c2ccccn2c1CCC#N	none
CSCCC(NC(=O)COc1ccccc1)C(=O)N1CCC(C(N)=O)CC1 (stereo unspecified)	none
